E coli WT exp: growth inhibitors of wild-type E. coli, primary screen, strain BW25113, expanded library, OD600 | OD600 absorbance | growth inhibition, % at 100 µM | 98,000 tested, 0.15% active;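 active = growth inhibition above about 50% at one test dose, limit read from the data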;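 note: growth measured after 20 h incubation at 37 °C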
HUVEC prolif 384: inhibitors of HUVEC proliferation, primary screen, cell-based, 384-well; 86,000 tested, 1.1% active; viability, % at 10 µM (by protocol); CellTiter-Glo luminescence, 72 h; stronger effect = lower value;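 active = viability at or below 30%; inactive = viability above 30%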
Lung fibro prol: antiproliferative effect on LL 47 fibroblasts – human, LL 47 cells, CellTiter-Glo luminescence, primary screen; LL 47 human lung fibroblast viability, ATP luminescence; stronger effect = lower value; viability, % at 10 µM; 85,000 tested, 1.1% active;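 active = viability at or below 50% in the single dose screen; inactive = viability above 50%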;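 note: compound exposure lasted 72 h before the ATP readout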
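Material: Human LL 47 lung fibroblast cells | Input: 1,150 cells/well | Buffer or medium: IMEM plus 15% FBS | Compound dosing: 0.1% DMSO in all compound wells | Times: Overnight cell rest, 72 h compound treatment at 37 °C | Signal: CellTiter-Glo luminescence measuring cellular ATP | Measure: % viability versus median cells-only luminescence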
H69AR inhibit: proliferation blockers of H69AR lung cancer cells, primary screen, cell-based, human, 86K library. H69AR lung tumor viability, ATP luminescence, 72 h; stronger effect = lower value. viability, % at 10 µM. 85,000 tested, 6% active. AID 598, 2007;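 active = viability at or below 40%; inactive = viability above 40%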;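 note: multidrug resistant small cell line overexpressing MRP-1 efflux transporter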
Ecoli tolC: growth inhibitors of E. coli tolC mutant, primary screen, strain BW25113 ΔtolC::kan, 384-well; OD615; growth inhibition, % at 10 µM (by protocol); 65,000 tested, 2.2% active;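 active = growth inhibition at or above a cutoff equal to the mean over every tested compound plus 3 SD, cut at about 60% in these data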;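 note: growth measured after 20 h incubation at 37 °C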
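test system = E. coli BW25113 ΔtolC::kan bacteria | medium = LB with kanamycin 50 µg/mL | signal = OD at 615 nm | schedule = 37 °C, 20 h exposure | evaluation = % inhibition of E. coli growth | compound dosing = one dose of 10 µM final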
Jurkat viability: cytotoxicity toward Jurkat T cells, primary screen, cytotoxicity control, cell-based, Jurkat E6.1, 60K MLSMR library. Jurkat E6.1 viability, ATP luminescence, 48 h. inhibition, % at 4 µM. 56,000 tested, 1.2% active. AID 463, 2006;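 active = inhibition above the mean inhibition of all tested compounds plus 3 SD, cut at about 28% in these data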
Large screens that a line does not name were inactive. Most compounds without a hit are left out; they make up all but 6.4% or so of the library.

O=C(CCCc1nc2ccccc2s1)Nc1nccs1	none
O=C(CC1(O)C(=O)Nc2ccc(Br)cc21)c1ccc2c(c1)OCO2 (configuration not stated)	none
Cc1ccc(N2CCN(CCc3nc4cc(NC(=O)c5ccco5)ccc4n3C)CC2)cc1	H69AR inhibit 6.6
COc1ccc2[nH]c(=O)c(CN(Cc3cccs3)Cc3nnnn3Cc3ccccc3)cc2c1	H69AR inhibit 33 (no result: Ecoli tolC, Jurkat viability)
Cc1ccc(S(=O)(=O)N2CCN(C(=O)COc3ccc(NC(=O)c4ccco4)cc3)CC2)cc1	H69AR inhibit 36.6 (no result: Ecoli tolC, Jurkat viability)
COc1ccc(-n2c(Cc3cccn3C)nnc2SCC(=O)Nc2cccc(OC)c2)cc1	H69AR inhibit 36.9
CCOc1ccc(NC(=O)CSC(N)=O)cc1	H69AR inhibit 15.1
C=CCn1c(SC(C)CC)nc(O)cc1=O (configuration not stated)	none (no result: Ecoli tolC, Jurkat viability)
Cc1ccc2[nH]c(=O)c(CN(Cc3ccccc3Cl)C(=O)N3CCOCC3)cc2c1	none
Cc1ccc(S(=O)(=O)Oc2ccc(/C=C(/NC(=O)c3ccccc3)C(=O)Nc3ccccc3)cc2)cc1	H69AR inhibit 32.0 (no result: Ecoli tolC, Jurkat viability)
O=C(NCc1cccnc1)c1ccc(COc2ccc3c(c2)CCC3)o1	H69AR inhibit 6.4
CCc1ccc(S(=O)(=O)NCCc2csc(-c3ccccc3)n2)s1	Ecoli tolC 92.8
Fc1cccc2sc(Nc3nnc(-c4ccco4)o3)nc12	H69AR inhibit 37, Ecoli tolC 99
Cc1ccc(Cc2cnc(NC(=O)c3cccs3)s2)cc1	H69AR inhibit 17 (no result: Ecoli tolC, Jurkat viability)
CCOC(=O)C1=C(N)OC2=C(C(=O)CC(C)(C)C2)C1c1cccs1 (configuration not stated)	none (no result: E coli WT exp, Ecoli tolC, Jurkat viability)
Cc1ccc(-n2c(-c3ccc(Br)cc3)c[n+]3c2CCc2ccc4cccnc4c2-3)cc1	E coli WT exp 78, HUVEC prolif 384 14, Lung fibro prol 21, H69AR inhibit 2.8 (no result: Ecoli tolC, Jurkat viability)
COc1ccccc1S(=O)(=O)Cc1ccc(C(=O)N2CCN(c3ccc(C)cc3)C(C)C2)o1 (configuration not stated)	none (no result: HUVEC prolif 384, Lung fibro prol, H69AR inhibit)
CC(=O)Nc1nc2c(F)cccc2s1	none (no result: E coli WT exp)
COc1ccccc1CNC(=O)c1nn(-c2ccc(C)cc2)c(=O)c2c1c1ccccc1n2C	H69AR inhibit 5.2 (no result: Ecoli tolC, Jurkat viability)
CC(C)(C)c1ccc(CN(Cc2ccco2)Cc2nnnn2C2CCCC2)cc1	none (no result: Ecoli tolC, Jurkat viability)
C=CCOc1nc2c(c(=O)n(C)c(=O)n2C)n1Cc1ccccc1Cl	H69AR inhibit 38 (no result: Jurkat viability)
O=C(OCn1ncc(Cl)c(Cl)c1=O)c1cccc(C(F)(F)F)c1	none (no result: HUVEC prolif 384, Lung fibro prol, H69AR inhibit, Ecoli tolC, Jurkat viability)
c1csc(-c2nc3c4ccccc4c4ccccc4c3[nH]2)c1	H69AR inhibit 30 (no result: E coli WT exp, Ecoli tolC, Jurkat viability)
Oc1ccc(-c2[nH]ncc2-c2ccc(Cl)cc2)c(O)c1	Ecoli tolC 100.0
COc1cccc(C2/C(=C(\O)c3ccc4c(c3)OCCO4)C(=O)C(=O)N2CCN(C)C)c1 (configuration not stated)	none (no result: Jurkat viability)
CCCCOc1ccccc1C1CC(=O)NC2=C1C(=O)CCC2 (configuration not stated)	Lung fibro prol 47.5, H69AR inhibit 27.8, Jurkat viability 74.2
COc1ccc(NC(=O)/C(=C\c2ccc(OS(=O)(=O)c3ccc(C)cc3)cc2)NC(=O)c2ccccc2)cc1	none (no result: Ecoli tolC, Jurkat viability)
CC/C(O)=C(/C#N)c1nnc2n1CCCCC2	none
CCCc1cc(-c2nc(N)ncc2-c2ccc3c(c2)OCCCO3)c(O)cc1OC	H69AR inhibit 28.1 (no result: Jurkat viability)
CCOc1cc(S(=O)(=O)NCc2ccco2)c(OCC)cc1-n1cnnn1	none
CCOC(=O)c1c(NC(=O)CN2CCCCC2)sc2c1CCN(C(=O)OCC)C2	Ecoli tolC 96.0
COc1ccc(NC(=O)c2ccc(N(C)S(C)(=O)=O)cc2)cc1OC	none
O=C(Oc1oc(-c2ccco2)nc1C=Nc1ccccc1)c1ccco1	H69AR inhibit 38.8 (no result: Jurkat viability)
O=S(=O)(c1ccc(F)cc1)N1CCN(c2ccccc2)CC1	none (no result: Ecoli tolC, Jurkat viability)
COc1ccc(-c2oc3ncnc(NCCCN4CCOCC4)c3c2-c2ccc(OC)cc2)cc1	H69AR inhibit 5.7
CCOC(=O)c1c(NC(=O)CSc2nc3c(c(=O)n(C)c(=O)n3C)n2CC)sc(C)c1C	H69AR inhibit 4.0 (no result: E coli WT exp)
CCC(=O)Nc1nc(-c2ccc3c(c2)OCCO3)cs1	none (no result: Ecoli tolC, Jurkat viability)
COc1cc2c(cc1NS(=O)(=O)N1CCCCC1)oc1ccccc12	none (no result: Ecoli tolC, Jurkat viability)
CN(C)c1ccc(-c2nnn(CC(=O)Nc3ccccc3N3CCOCC3)n2)cc1	none
Cc1cc(C)c2c(n1)nn1c(N3CCN(c4ccccc4C)CC3)cc(C)nc21	H69AR inhibit 37 (no result: E coli WT exp)
COCCCN1C(=O)C(=O)/C(=C(/O)c2ccc(OC)cc2)C1c1cccc(OC)c1 (configuration not stated)	none (no result: H69AR inhibit)
O=S(=O)(c1ccc(Br)cc1)N1CCCC1c1nc2ccccc2s1 (configuration not stated)	none (no result: HUVEC prolif 384, Lung fibro prol, H69AR inhibit, Ecoli tolC, Jurkat viability)
COc1ccc(/C(O)=C2/C(=O)C(=O)N(CC3CCCO3)C2c2cccc(OC)c2)cc1 (configuration not stated)	Ecoli tolC 100 (no result: HUVEC prolif 384, Lung fibro prol, H69AR inhibit)
C(=C\CSc1nnnn1-c1ccccc1)/CSc1nnnn1-c1ccccc1	none (no result: HUVEC prolif 384, Lung fibro prol, H69AR inhibit, Jurkat viability)
COc1cccc(NC(=O)N2CCN(c3cccc(C)c3C)CC2)c1	Ecoli tolC 71.8 (no result: HUVEC prolif 384, Lung fibro prol, H69AR inhibit)
CCCn1c(SCC(=O)c2cc(OC)ccc2OC)nnc1C(C)C	none
COc1nc(N(c2ccccc2)c2ccccc2)nc(-n2ccnc2)n1	Ecoli tolC 94.5
CCCCCCOC(=O)Cc1c(C)nc(-c2ccccc2)[nH]c1=O	none (no result: Ecoli tolC, Jurkat viability)
O=C(CCN1CCN(c2ccccc2F)CC1)Nc1ccccc1F	none
O=C(NCC(c1cccs1)N1CCOCC1)c1ccc(Br)o1 (configuration not stated)	H69AR inhibit 22.6 (no result: Ecoli tolC, Jurkat viability)
O=C1C(=C2CCCCC2)SC(=S)N1Cc1ccco1	H69AR inhibit 10.8
CCC(C)NC(=O)C1CC(c2cccc(OC)c2)=NO1 (configuration not stated)	none
COc1ccc(N/C(N)=N/c2nc(CSc3ccc(Cl)cc3)cc(=O)[nH]2)cc1	H69AR inhibit 16 (no result: Ecoli tolC, Jurkat viability)
Cc1[nH]c2ccccc2c1Cc1nnc(SCc2ccccc2)o1	none (no result: Ecoli tolC, Jurkat viability)
Cc1ccc(-n2nnnc2-c2cnoc2-c2cccc(F)c2)cc1	none (no result: E coli WT exp, Ecoli tolC, Jurkat viability)
COC(=O)c1ccc(COc2ncnc3c(Cl)cc(Cl)cc23)o1	none
COc1ccc(C2c3c(oc4ccccc4c3=O)C(=O)N2c2ccccn2)cc1OC (configuration not stated)	H69AR inhibit 25.9 (no result: E coli WT exp)
CCOC(=O)CN1C(=O)C(C)(C)Oc2ccc(C(=O)Nc3ccccc3)cc21	none
COc1cccc2sc(Nc3nnc(-c4ccc(F)cc4)o3)nc12	HUVEC prolif 384 2.9, H69AR inhibit 35 (no result: Ecoli tolC, Jurkat viability)
CCSc1nnc(NC(=O)CCNS(=O)(=O)c2cc(Br)cnc2N)s1	H69AR inhibit 38.6

Screening results deposited in PubChem by several laboratories.
